Measured values: ChEMBL document CHEMBL1124957, “6-Benzoxazinylpyridazin-3-ones: potent, long-acting positive inotrope and peripheral vasodilator agents” (J Med Chem, 1990)

Columns and labels:
Canis familiaris [1] = assay: Effective dose required to increase the myocardial contractile force (CF) 50% above base line when administered intravenously.; format: functional; conditions: Canis lupus familiaris, Myocardium, iv
In short: (§1)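 Dopamine standard (10–15 μg/kg/min, 3 min) checked inotropic responsiveness. Compounds dissolved in DMF, diluted to 10% final in saline; stepwise 3–4 increasing doses, each infused over 5 min after prior peak. CF, MAP, HR expressed as % change from predrug control vs cumulative dose.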

Canis familiaris [2] = assay: Myocardial contractile force (CF) in dog after intravenous dose of 1.875 mg/kg; format: functional, Canis lupus familiaris, Myocardium
In short: as §1, with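 “Anesthetized adult mongrel dogs (sodium pentobarbital 45 mg/kg ip), artificially respired; MAP from cannulated femoral artery, infusion into femoral vein. Dopamine” for “Dopamine”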

[3] = biological target: phosphodiesterase fraction III (Canis familiaris); assay: Inhibition of cardiac phosphodiesterase-3 isolated from canine heart.
Canis familiaris [4] = assay: Heart rate in dog following 1.875 mg/kg i.v. administration.; format: functional, Canis lupus familiaris; conditions: route intravenous
In short: as §1, with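 “Anesthetized adult mongrel dogs (sodium pentobarbital 45 mg/kg ip), artificially respired; MAP from cannulated femoral artery, infusion into femoral vein. Dopamine” for “Dopamine”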

Canis familiaris [5] = assay: Mean arterial blood pressure in dog following 1.875 mg/kg i.v. administration.; format: functional, Canis lupus familiaris; conditions: route intravenous
In short: as §1, with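 “Anesthetized adult mongrel dogs (sodium pentobarbital 45 mg/kg ip), artificially respired; MAP from cannulated femoral artery, infusion into femoral vein. Dopamine” for “Dopamine”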

Canis familiaris [6] = assay: Heart rate (HR) in dog after intravenous dose of 0.470 mg/kg; format: functional, Canis lupus familiaris; conditions: dose 0.47 mg/kg
In short: as §1, with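 “Anesthetized adult mongrel dogs (sodium pentobarbital 45 mg/kg ip), artificially respired; MAP from cannulated femoral artery, infusion into femoral vein. Dopamine” for “Dopamine”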

Canis familiaris [7] = assay: Mean arterial blood pressure (MAP) in dog after intravenous dose of 0.470 mg/kg; format: functional, Canis lupus familiaris; parameters: unit: % change from predrug control; conditions: dose 0.47 mg/kg
In short: as §1, with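 “Anesthetized adult mongrel dogs (sodium pentobarbital 45 mg/kg ip), artificially respired; MAP from cannulated femoral artery, infusion into femoral vein. Dopamine” for “Dopamine”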

Canis familiaris [8] = assay: Myocardial contractile force (CF) in dog after intravenous dose of 0.470 mg/kg; format: functional, Canis lupus familiaris, Myocardium; conditions: dose 0.47 mg/kg
In short: as §1, with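 “Anesthetized adult mongrel dogs (sodium pentobarbital 45 mg/kg ip), artificially respired; MAP from cannulated femoral artery, infusion into femoral vein. Dopamine” for “Dopamine”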

Canis familiaris [9] = assay: Myocardial contractile force (CF) in dog after intravenous dose of 0.075 mg/kg; format: functional, Canis lupus familiaris, Myocardium; in short: as §1
Canis familiaris [10] = assay: Mean arterial blood pressure (MAP) in dog after intravenous dose of 0.075 mg/kg; format: functional, Canis lupus familiaris; in short: as §1
Canis familiaris [11] = assay: Heart rate (HR) in dog after intravenous dose of 0.075 mg/kg; format: functional, Canis lupus familiaris; in short: as §1
Canis familiaris [12] = assay: Intravenous dose required to increase contractile force (inotropic effect) by 50%; format: functional; conditions: Canis lupus familiaris
In short: as §1, with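 “Anesthetized adult mongrel dogs (sodium pentobarbital 45 mg/kg ip), artificially respired; MAP from cannulated femoral artery, infusion into femoral vein. Dopamine” for “Dopamine”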

Canis familiaris [13] = species: Canis familiaris; assay: Inotropic and enzyme inhibition effect on heart rate (HR); format: functional, Canis lupus familiaris
[14] = Index of contractility was determined as the ratio of % of dP/dtmax in conscious dog after (po) administration of 0.30 mg/kg; format: functional; conditions: dose 0.3 mg/kg
In short: (§2)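 Conscious dogs, instrumented earlier with an LV Konigsberg pressure transducer through a left thoracotomy, with ≥1 week recovery and trained to lie quietly. LV dP/dtmax derived as the contractility index; baseline MAP, HR, dP/dtmax taken first. Compound suspended in 0.1% methylcellulose (10 mL) and given by gavage through a gastric tube. Response recorded as % change, also at 8 h.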

[15] = Index of contractility was determined as the ratio of % of dP/dtmax in conscious dog after (po) administration of a dose of 0.01 mg/kg; format: functional; in short: as §2
Canis familiaris [16] = assay: Percent change in activity 8 hr after peroral administration in conscious dog at 0.10 mg/kg; format: functional, Canis lupus familiaris; conditions: dose 0.1 mg/kg; route oral; in short: as §2
[17] = Index of contractility was determined as the ratio of % of dP/dtmax in conscious dog after (po) administration of 0.10 mg/kg; format: functional; conditions: dose 0.1 mg/kg; in short: as §2
Canis familiaris [18] = assay: Percent change in activity 8 hr after peroral administration in conscious dog at 0.30 mg/kg; format: functional, Canis lupus familiaris; conditions: dose 0.3 mg/kg; route oral; in short: as §2
Canis familiaris [19] = assay: Mean arterial blood pressure (MAP) in dog after intravenous dose of 0.188 mg/kg; format: functional, Canis lupus familiaris
In short: as §1, with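 “Anesthetized adult mongrel dogs (sodium pentobarbital 45 mg/kg ip), artificially respired; MAP from cannulated femoral artery, infusion into femoral vein. Dopamine” for “Dopamine”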

Canis familiaris [20] = assay: Myocardial contractile force (CF) in dog after intravenous dose of 0.188 mg/kg; format: functional, Canis lupus familiaris, Myocardium
In short: as §1, with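 “Anesthetized adult mongrel dogs (sodium pentobarbital 45 mg/kg ip), artificially respired; MAP from cannulated femoral artery, infusion into femoral vein. Dopamine” for “Dopamine”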

Canis familiaris [21] = assay: Heart rate (HR) in dog after intravenous dose of 0.188 mg/kg; format: functional, Canis lupus familiaris
In short: as §1, with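 “Anesthetized adult mongrel dogs (sodium pentobarbital 45 mg/kg ip), artificially respired; MAP from cannulated femoral artery, infusion into femoral vein. Dopamine” for “Dopamine”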

Canis familiaris [22] = assay: Heart rate (HR) in dog after intravenous dose of 0.010 mg/kg; format: functional, Canis lupus familiaris; conditions: dose 0.075 mg/kg, in the assay text read “0.075 mg/kg” for “0.010 mg/kg”
In short: as §1, with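 “Anesthetized adult mongrel dogs (sodium pentobarbital 45 mg/kg ip), artificially respired; MAP from cannulated femoral artery, infusion into femoral vein. Dopamine” for “Dopamine”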

Canis familiaris [23] = assay: Myocardial contractile force (CF) in dog after intravenous dose of 0.100 mg/kg; format: functional, Canis lupus familiaris, Myocardium; conditions: dose 0.1 mg/kg
In short: as §1, with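 “Anesthetized adult mongrel dogs (sodium pentobarbital 45 mg/kg ip), artificially respired; MAP from cannulated femoral artery, infusion into femoral vein. Dopamine” for “Dopamine”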

Canis familiaris [24] = assay: Heart rate (HR) in dog after intravenous dose of 0.100 mg/kg; format: functional, Canis lupus familiaris; conditions: dose 0.1 mg/kg
In short: as §1, with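 “Anesthetized adult mongrel dogs (sodium pentobarbital 45 mg/kg ip), artificially respired; MAP from cannulated femoral artery, infusion into femoral vein. Dopamine” for “Dopamine”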

Canis familiaris [25] = assay: Mean arterial blood pressure (MAP) in dog after intravenous dose of 0.100 mg/kg; format: functional, Canis lupus familiaris; conditions: dose 0.1 mg/kg
In short: as §1, with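 “Anesthetized adult mongrel dogs (sodium pentobarbital 45 mg/kg ip), artificially respired; MAP from cannulated femoral artery, infusion into femoral vein. Dopamine” for “Dopamine”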

Structure (SMILES)	ED50 (Canis familiaris [1]) [mg/kg]	Activity (Canis familiaris [2])	IC50 [3] [µM]	Activity (Canis familiaris [4])	Activity (Canis familiaris [5])	other results
CS(=O)(=O)N1CCOc2ccc(C3=NNC(=O)CC3)cc21	1.33	76	9.5	24	-14	–
CC(=O)N1CCOc2ccc(C3=NNC(=O)CC3)cc21	0.37	121	100	20	-14	–
O=C1CCC(c2ccc3c(c2)NCCO3)=NN1	0.62	105	50	15	-17	–
CC1CC(=O)NN=C1c1ccc2c(c1)NCCO2 (centres undefined)	0.056	–	6	–	–	Activity (Canis familiaris [6]): 44; Activity (Canis familiaris [7]): -11; Activity (Canis familiaris [8]): 149
Cc1cc(C2=NNC(=O)CC2C)c2c(c1)N(C)C(=O)CO2 (centres undefined)	0.75	98	7.5	19	-17	–
CC1CC(=O)NN=C1c1ccc2c(c1)OC(C)C(=O)N2 (centres undefined)	0.0054	–	4	–	–	Activity (Canis familiaris [9]): 154; Activity (Canis familiaris [10]): -17; Activity (Canis familiaris [11]): 23
CC1CC(=O)NN=C1c1ccc2c(c1)NC(=O)C(C)O2 (centres undefined)	0.07	–	5	–	–	Activity (Canis familiaris [6]): 18; Activity (Canis familiaris [7]): -10; Activity (Canis familiaris [8]): 157
CC1CC(=O)NN=C1c1ccc2c(c1)N(S(C)(=O)=O)CCO2 (centres undefined)	0.148	–	4	–	–	Activity (Canis familiaris [6]): 17; Activity (Canis familiaris [7]): -1; Activity (Canis familiaris [8]): 99
CC1CC(=O)NN=C1c1ccc2c(c1)OC(C)(C)C(=O)N2 (centres undefined)	0.0162	–	4	–	–	Activity (Canis familiaris [9]): 82; Activity (Canis familiaris [10]): -28; Activity (Canis familiaris [11]): 16
CN1C(=O)C(C)(C)Oc2ccc(C3=NNC(=O)CC3)cc21	–	125	36	8	-12	ED50 (Canis familiaris [12]): 0.8 mg/kg
CC1CC(=O)NN=C1c1ccc2c(c1)N(C1CCCC1)C(=O)C(C)O2 (centres undefined)	> 1.88	36	8	7	-5	–
Cc1cc2c(c(C3=NNC(=O)CC3C)c1)OCC(=O)N2 (centres undefined)	1.8	51	28	8	-15	–
CC1CC(=O)NN=C1c1ccc2c(c1)OC(C)(C)C(=O)N2C (centres undefined)	0.0217	–	6	–	–	Activity (Canis familiaris [9]): 85; Activity (Canis familiaris [10]): -14; Activity (Canis familiaris [11]): 19
Cc1cc(C2=NNC(=O)CC2)c2c(c1)N(C)C(=O)CO2	0.258	–	26	–	–	Activity (Canis familiaris [13]): 9; Activity (Canis familiaris [7]): 1; Activity (Canis familiaris [8]): 73
Cc1cc2c(c(C3=NNC(=O)CC3)c1)OCC(=O)N2	> 1.88	32	31	2	-12	–
CC(=O)N1CCOc2ccc(C3=NNC(=O)CC3C)cc21 (centres undefined)	0.056	–	30	–	–	Activity (Canis familiaris [6]): 35; Activity (Canis familiaris [7]): -31; Activity (Canis familiaris [8]): 135

Structure (SMILES)	ED50 (Canis familiaris [1]) [mg/kg]	Activity (Canis familiaris [2])	IC50 [3] [µM]	Activity (Canis familiaris [4])	Activity (Canis familiaris [5])	other results
CC1CC(=O)NN=C1c1ccc2c(c1)NC(=O)CO2 (centres undefined)	0.077	–	2	–	–	Activity (Canis familiaris [6]): 26; Activity (Canis familiaris [7]): -14
CN1N=C(c2ccc3c(c2)N(S(C)(=O)=O)CCO3)CCC1=O	> 1.88	26	100	12	0	–
CC1Oc2ccc(C3=NNC(=O)CC3)cc2NC1=O (centres undefined)	0.49	–	14	24	–	–
Cc1cc2c(cc1C1=NNC(=O)CC1C)NC(=O)CO2 (centres undefined)	0.137	–	20	–	–	Activity (Canis familiaris [6]): 20; Activity (Canis familiaris [7]): -4
CCCCCN1N=C(c2ccc3c(c2)N(S(C)(=O)=O)CCO3)CCC1=O	> 1.88	22	50	-2	-6	–
CC1CC(=O)NN=C1c1ccc2c(c1)N(C(C)C)C(=O)C(C)O2 (centres undefined)	0.47	83	5	8	-16	–
CS(=O)(=O)N1CCOc2ccc(C3=NN(c4ccccc4)C(=O)CC3)cc21	> 1.88	30	200	6	9	–
CN1C(=O)COc2ccc(C3=NNC(=O)CC3)cc21	0.279	–	18	–	–	Activity (Canis familiaris [6]): 13; Activity (Canis familiaris [7]): -4
CC1(C)Oc2ccc(C3=NNC(=O)CC3)cc2NC1=O	0.65	113	23	14	-6	–
O=C1CCC(c2ccc3c(c2)NC(=O)CO3)=NN1	0.7	–	630	9	–	–
C=CCN1N=C(c2ccc3c(c2)N(S(C)(=O)=O)CCO3)CCC1=O	> 1.88	37	–	10	4	–
CC1CC(=O)NN=C1c1ccc2c(c1)N(C)C(=O)C(C)O2 (centres undefined)	0.068	–	6	–	–	Activity (Canis familiaris [6]): 36; Activity (Canis familiaris [7]): -15
CC1CC(=O)NN=C1c1ccc2c(c1)OCC(=O)N2 (centres undefined) [BEMORADAN]	0.0054	–	0.3	–	–	Activity (Canis familiaris [9]): 127; Ratio [14]: 130%; Activity (Canis familiaris [10]): -21; Ratio [15]: 43%; Change (Canis familiaris [16]): 31%; Ratio [17]: 85%; Activity (Canis familiaris [11]): 25; Change (Canis familiaris [18]): 65%
O=C1CCC(c2ccc(-n3ccnc3)cc2)=NN1 [IMAZODAN]	0.0822	–	–	–	–	Activity (Canis familiaris [19]): -4; Activity (Canis familiaris [20]): 77; Activity (Canis familiaris [21]): 8
CC1(C)C(=O)Nc2ccc(C3=NNC(=O)CC3)cc21 [INDOLIDAN]	0.0084	–	7	–	–	Activity (Canis familiaris [9]): 110; Activity (Canis familiaris [10]): -27; Activity (Canis familiaris [22]): 32
Cc1[nH]c(=O)c(C#N)cc1-c1ccncc1 [MILRINONE]	0.022	–	–	–	–	Activity (Canis familiaris [23]): 105; Activity (Canis familiaris [24]): 15; Activity (Canis familiaris [25]): -13
